# Shown are actives, neighbours in structure and some others; about 3.8% of the full set was active somewhere.
# CHO parental Ca = counter-screen for OX1R antagonists: effect in parental CHO cells; inhibition, % at 5.6 µM; parental CHO-K1, ATP-induced calcium, Fluo-8 fluorescence; hit rate 0.63% among 330,000;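 active means inhibition above that plate's mean sample inhibition plus 3 SD, cut at about 26% in these data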;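 further: 0% = ATP-challenged DMSO wells and 100% = DMSO wells without ATP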
#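 Test system: parental CHO cells; detection: calcium-sensitive Fluo-8 fluorescence; evaluation: percent inhibition of calcium signal; also added: ATP as calcium-mobilizing challenge; repeats: one well per compound; control set: ATP-challenged DMSO wells low, unchallenged DMSO wells high; compound: single nominal dose of 5.6 µM per compound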
# OX1R antag-1 = antagonists of human orexin 1 receptor | O43613 | CHO/OX1R cells, Fluo-8 calcium fluorescence, orexin A | inhibition, % at 5 µM | hit rate 0.43% among 330,000 | AID 434989;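 active means inhibition above its plate's threshold, mean inhibition of all tested compounds on the plate plus 3 SD, cut at about 37% in these data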;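 further: 0% = orexin A challenge wells and 100% = SB-334867-A antagonist wells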
# Target sequence (O43613 whole entry, looked up): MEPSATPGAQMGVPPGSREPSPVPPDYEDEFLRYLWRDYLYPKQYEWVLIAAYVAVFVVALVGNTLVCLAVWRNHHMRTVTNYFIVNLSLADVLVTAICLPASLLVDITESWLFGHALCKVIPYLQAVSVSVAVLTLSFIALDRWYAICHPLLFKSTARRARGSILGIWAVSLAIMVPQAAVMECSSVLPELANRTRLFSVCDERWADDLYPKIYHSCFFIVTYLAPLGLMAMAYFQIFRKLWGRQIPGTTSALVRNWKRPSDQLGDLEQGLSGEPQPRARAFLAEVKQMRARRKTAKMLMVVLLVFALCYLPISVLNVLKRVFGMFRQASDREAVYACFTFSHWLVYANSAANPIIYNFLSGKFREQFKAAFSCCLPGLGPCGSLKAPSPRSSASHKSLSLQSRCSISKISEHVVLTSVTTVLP
# MPTP inh = blocks calcium-induced mitochondrial swelling; isolated mouse mitochondria, Ca2+ swelling absorbance, 30 min; inhibition, % at 10 µM; hit rate 1.4% among 360,000;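 active means inhibition of 50% or more, scaled per plate between neutral and stimulator controls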;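 further: 0% = DMSO wells given calcium and 100% = 1 mM EGTA wells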
# OX1R antag-2 = blocks the human orexin 1 receptor. O43613. OX1R-expressing cells, FRET antagonist read-out. inhibition, % at 6.6 µM. hit rate 1.8% among 330,000. AID 485270; in the data active means inhibition mostly above about 38%, no sharp cut-off; inactive means mostly below about 40%;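 further: 0% = agonist challenge alone and 100% = reference antagonist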
# GPR7 antag = human neuropeptides B/W receptor 1 antagonism; P48145; GPR7-expressing cells, fluorescence antagonist assay; inhibition, % at 4.4 µM; hit rate 1.1% among 290,000; AID 1861; in the data active means inhibition above about 16%, passing the limit was not always enough;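 further: cells stimulated with the agonist NPW; 0% = agonist with vehicle and 100% = vehicle without agonist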
# An asterisk follows results filed as active; x = not tested or not shown.
SMILES,CHO parental Ca,OX1R antag-1,MPTP inh,OX1R antag-2,GPR7 antag
O=C(CSc1nc2cc(Cl)ccc2s1)Nc1cccc(S(=O)(=O)N2CCOCC2)c1,-8,7,13,40,-5
CC(=O)c1ccc(S(=O)(=O)Nc2ccc(C(=O)N(C)CC(=O)Nc3cccc(C)c3C)cc2)cc1,-14,0,1,-4,x
O=C(OCc1cn([C@@H]2CN(CC3CCCCC3)[C@@H](c3ccccc3)C[C@H]2O)nn1)c1ccccc1,x,x,-1,x,x
COc1cccc(NC(=O)CSc2nc3ccccc3n2C)c1,-18,-19,1,57*,6
O=C(Nc1nccs1)c1cc2c(s1)-c1ccccc1OC2,12,-2,1,42,17*
Cn1nc(CC(=O)Nc2ccc3c(c2)OCCO3)c2ccccc2c1=O,48*,47*,33,51,3
COCCn1c(C)cc(C(=O)CN2C(=O)NC3(CCCCCC3)C2=O)c1C,-2,-11,-1,30*,x
C=CCN1C(=O)C(O)(CC(=O)c2ccccc2)c2ccccc21 (stereo not given),-2,-22,-1,7,-11
CC1CCC(C(C)C)C(OC(=O)C[n+]2cccc(C(N)=O)c2)C1 (stereo not given),-12,-15,1,30,-5
CCc1cccc(NC(=O)CSc2nnc(Cc3ccc(OC)cc3)c(=O)[nH]2)c1,-7,-8,1,15,x
CCOC(=O)C1CCN(C(=O)Nc2ccc(OC(F)(F)F)cc2)CC1,-15,-19,1,3,6
Cc1cc(-c2nnc(CCC(=O)NC(Cc3ccccc3)c3ccccc3)o2)no1 (stereo not given),-19,-23,2,6,-12
CCN(CC)S(=O)(=O)c1ccc(N=NC2=C(O)CCCC2=O)cc1,-10,-13,1,55*,-7
CCOc1ccc(CNCCc2ccc(S(N)(=O)=O)cc2)cc1,-12,-17,-3,8,9
NC(=O)[C@@H]1CCCNc2c(F)cc([N+](=O)[O-])cc2C(=O)N[C@@H](CCC(=O)O)C(=O)N[C@@H](CO)C(=O)N1,-2,6,0,60*,-11
Cc1nc(N2CCc3ccccc3C2)[nH]c(=O)c1CCC(C)C,-4,-15,0,11,0
c1ccc(-c2c3ccccc3nc3[nH]c4ccccc4c23)cc1,-41,-76,2,14,-22
CC1=NN(c2ccc(Cl)cc2)C(=O)/C1=C\c1cccn1-c1ccc(S(N)(=O)=O)cc1,2,-3,7,0,-5
COc1ccc(N2CCN(C(c3cccc(OC)c3OC)c3nnnn3C3CCCC3)CC2)cc1 (stereo not given),3,-38,4,22,21*
Cc1ccc2nc(SCC(=O)NCc3ccc(F)cc3)nc(=O)n2c1,-9,-1,-2,13,x
CCOC(=O)C1CCCN(C(=O)c2cnn3c(C(F)F)cc(-c4ccc(C)cc4)nc23)C1 (stereo not given),-44,-51,0,5,19*
O=C(NCC1CCCN1S(=O)(=O)c1cccs1)C(=O)Nc1ccccc1F (stereo not given),x,x,0,x,x
NC(=O)NC(=O)COC(=O)[C@H](Cc1ccccc1)NC(=O)c1cccs1,1,-4,7,8,-10
O=c1c2ccccc2nc2c3ccccc3c(NCCO)nn12,-9,-19,0,50*,-12
COc1ccc(-c2ccc(CN3C(C(C)C)C(=O)N(Cc4cn(CC5CCCCC5)nn4)CCS3(=O)=O)cc2)cc1 (stereo not given),x,x,-1,x,x
SMILES,CHO parental Ca,OX1R antag-1,MPTP inh,OX1R antag-2,GPR7 antag
O=C(OCCOc1cccc(Cl)c1)c1cc(S(=O)(=O)N2CCCCC2)ccc1N1CCOCC1,38*,0,4,-14,x
O=C(CN(C(=O)Cn1nnc(-c2ccc(F)cc2)n1)c1ccc(F)cc1)NC1CCCC1,-30,-27,-1,15,-8
COC(=O)N/N=C/c1cc(OC)c(O)c([N+](=O)[O-])c1,-4,-18,0,51*,-2
C=CCn1c(-c2csc(-c3ccc(OC)c(OC)c3)n2)n[nH]c1=S,72*,-9,-1,32,-7
N/C(=N\OC(=O)CCCCCN1C(=O)c2ccccc2C1=O)c1ccccc1,-13,-9,2,62*,5
Cc1c(C)c(C)c(CO/N=C/c2cccs2)c(C)c1C,-7,-13,2,-1,2
CC1=C(C(=O)OCC(C)C)[C@]23C(=O)c4ccccc4[C@@]2(O1)OC(N)=C3C#N,-11,-19,0,19,17*
Cc1c(NC(=O)/C(C#N)=C/c2ccc(-c3ccc(Cl)c(Cl)c3)o2)c(=O)n(-c2ccccc2)n1C,-19,-30,3,17,-13
Cc1nc(C)c(-c2ccn(S(=O)(=O)c3ccc(Cl)cc3)n2)o1,-8,-23,9,3,19*
O=C(Nc1ccc(Cl)c(C(F)(F)F)c1)[C@@H]1CC=C[C@@H]2CCN(C3CCCCC3)C(=O)[C@@H]21,-9,0,3,11,x
COCCC(=O)Nc1ccc2c(c1)CN(C(=O)c1ccc(CSC)o1)CC2,-14,-19,0,2,-12
O=C(CSc1ncnc2ccccc12)NCCc1ccccc1,-12,-20,0,3,-14
CN(CCOc1ccc(-c2ccn(S(=O)(=O)c3ccc(Cl)cc3)n2)cc1)c1ccccn1,-7,-5,5,39,19*
CCn1cc(C(=O)OCC(=O)c2cc(C)n(-c3ccc(OC(F)F)cc3)c2C)c(=O)c2ccc(C)nc21,-11,-12,2,22,-11
CCCOc1ccc(C(=O)CCNC(Cc2c[nH]c3ccccc23)C(=O)O)cc1 (stereo not given),-10,-25,0,-8,-6
CC(=O)Nc1ccc([N+](=O)[O-])cn1,-7,-17,3,76*,4
CCCC(=O)OCCNc1cc(Sc2nc3ccccc3[nH]2)c2nonc2c1[N+](=O)[O-],38*,13,0,65*,25*
CCC(=O)Nc1ccc(N2CCN(C(=O)c3cccs3)CC2)cc1,-3,-5,1,29,-19
Clc1ccc(CNC2CCN(Cc3ccccc3)CC2)cc1,-4,-27,1,11,20
COc1ccc(NC(=O)N2CCCC(c3nc(-c4ccc(OC)cc4)no3)C2)cc1 (stereo not given),-9,-24,11,15,10
CCCCS(=O)(=O)N1CCCC(C(=O)Nc2ccc3c(c2)CCC3)C1 (stereo not given),-8,-16,-1,22,0
OC(c1cc(-c2ccc(C(F)(F)F)cc2)nc(C(F)(F)F)c1)C1CCCCN1 (stereo not given),8,-2,3,-16,42*
CCOc1ccccc1NC(=O)c1ccc2[nH]c(C)c(C)c2c1,-22,-16,-1,73*,-18
COc1ccc(/C=C2\SC(=O)N(CCNC(=O)Cn3cnnn3)C2=O)cc1,-10,-10,-2,20,-14
CC(=O)c1c(C)nc2nonc2c1N,8,-1,-2,76*,-6
Cc1cc([N+](=O)[O-])ccc1NC(=O)Cc1ccc(F)cc1,-10,2,3,12,-2
COc1ccccc1CN=Cc1[nH]c2ccc(Br)c(Cl)c2c1O,-23,-21,1,27,8
CC[N+](CC)(CC)CCCCOc1ccc2c(c1)C(=O)c1cc(OCCCC[N+](CC)(CC)CC)ccc1-2,-7,-6,0,57*,-14

# Source: PubChem (several laboratories)
